In ChEMBL document CHEMBL4689842, “EUbOPEN Chemogenomics Library wave 1” (2021):

Test system: HEK-293T
Experiment: Multiplex assay against HEK293T;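 on Population Tubulin-Different-Phenotype (%): share of the cells with healthy nuclei that show this phenotype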
Assay type: toxicity, cell-based
Conditions: human
Outline: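 At seeding, live cells were stained with Hoechst33342, BioTracker Green Microtubule Cytoskeleton Dye, MitoTracker Red and Annexin V Alexa Fluor 680. After compound addition they were imaged on a CQ1 microscope at 37°C and 5% CO2, and CellPathfinder machine-learning gating sorted them into Hoechst high-intensity objects or normal cells, with normal cells further split into healthy, pyknosed or fragmented nuclei and pyknosed cells into mitotic or apoptotic. Tubulin, mitochondrial-mass and membrane-permeability phenotypes are given as per cents of cells with healthy nuclei.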

[1] = 12 h, 1 µM, compound concentration 1 uM, replicate 1
[2] = 12 h, 1 µM, compound concentration 1 uM, replicate 2
[3] = 12 h, 10 µM, compound concentration 10 uM, replicate 1
[4] = 12 h, 10 µM, compound concentration 10 uM, replicate 2
[5] = 24 h, 1 µM, compound concentration 1 uM, replicate 1
[6] = 24 h, 1 µM, compound concentration 1 uM, replicate 2
[7] = 24 h, 10 µM, compound concentration 10 uM, replicate 1
[8] = 24 h, 10 µM, compound concentration 10 uM, replicate 2
[9] = 48 h, 1 µM, compound concentration 1 uM, replicate 1
[10] = 48 h, 1 µM, compound concentration 1 uM, replicate 2
[11] = 48 h, 10 µM, compound concentration 10 uM, replicate 1
[12] = 48 h, 10 µM, compound concentration 10 uM, replicate 2

## CCc1cccc(CC)c1NC(=O)c1nn(C)c2c1CCc1cnc(Nc3ccc(C(=O)NC4CCN(C)CC4)cc3OC(F)(F)F)nc1-2
[1]
  Population Apoptotic (%): 66%
  Population Fragmented Nuclei (%): 8%
  Population Healthy Nuclei (%): 46%
  Population Hoechst High Intensity Objects (%): 11%
  Population Membrane Permeable-Phenotype (%): 3%
  Population Mitochondria Different-Phenotype (%): 93%
  Population Mitotic Cells (%): 33%
  Population Normal (%): 88%
  Population Pyknosed Nuclei (%): 45%
  Population Tubulin-Different-Phenotype (%): 68%
  Total Cell Count: 312
[2]
  Population Apoptotic (%): 28%
  Population Fragmented Nuclei (%): 4%
  Population Healthy Nuclei (%): 39%
  Population Hoechst High Intensity Objects (%): 4%
  Population Membrane Permeable-Phenotype (%): 2%
  Population Mitochondria Different-Phenotype (%): 57%
  Population Mitotic Cells (%): 71%
  Population Normal (%): 95%
  Population Pyknosed Nuclei (%): 56%
  Population Tubulin-Different-Phenotype (%): 62%
  Total Cell Count: 251
[3]
  Population Apoptotic (%): 80%
  Population Fragmented Nuclei (%): 11%
  Population Healthy Nuclei (%): 31%
  Population Hoechst High Intensity Objects (%): 11%
  Population Membrane Permeable-Phenotype (%): 0%
  Population Mitochondria Different-Phenotype (%): 98%
  Population Mitotic Cells (%): 19%
  Population Normal (%): 88%
  Population Pyknosed Nuclei (%): 57%
  Population Tubulin-Different-Phenotype (%): 98%
  Total Cell Count: 300
[4]
  Population Apoptotic (%): 73%
  Population Fragmented Nuclei (%): 4%
  Population Healthy Nuclei (%): 16%
  Population Hoechst High Intensity Objects (%): 7%
  Population Membrane Permeable-Phenotype (%): 4%
  Population Mitochondria Different-Phenotype (%): 86%
  Population Mitotic Cells (%): 26%
  Population Normal (%): 92%
  Population Pyknosed Nuclei (%): 78%
  Population Tubulin-Different-Phenotype (%): 86%
  Total Cell Count: 152
[5]
  Population Apoptotic (%): 63%
  Population Fragmented Nuclei (%): 10%
  Population Healthy Nuclei (%): 53%
  Population Hoechst High Intensity Objects (%): 10%
  Population Membrane Permeable-Phenotype (%): 1%
  Population Mitochondria Different-Phenotype (%): 84%
  Population Mitotic Cells (%): 36%
  Population Normal (%): 89%
  Population Pyknosed Nuclei (%): 36%
  Population Tubulin-Different-Phenotype (%): 56%
  Total Cell Count: 342
[6]
  Population Apoptotic (%): 25%
  Population Fragmented Nuclei (%): 2%
  Population Healthy Nuclei (%): 59%
  Population Hoechst High Intensity Objects (%): 4%
  Population Membrane Permeable-Phenotype (%): 3%
  Population Mitochondria Different-Phenotype (%): 52%
  Population Mitotic Cells (%): 74%
  Population Normal (%): 95%
  Population Pyknosed Nuclei (%): 38%
  Population Tubulin-Different-Phenotype (%): 55%
  Total Cell Count: 287
[7]
  Population Apoptotic (%): 74%
  Population Fragmented Nuclei (%): 12%
  Population Healthy Nuclei (%): 42%
  Population Hoechst High Intensity Objects (%): 10%
  Population Membrane Permeable-Phenotype (%): 4%
  Population Mitochondria Different-Phenotype (%): 98%
  Population Mitotic Cells (%): 25%
  Population Normal (%): 89%
  Population Pyknosed Nuclei (%): 45%
  Population Tubulin-Different-Phenotype (%): 98%
  Total Cell Count: 342
[8]
  Population Apoptotic (%): 93%
  Population Fragmented Nuclei (%): 6%
  Population Healthy Nuclei (%): 32%
  Population Hoechst High Intensity Objects (%): 5%
  Population Membrane Permeable-Phenotype (%): 0%
  Population Mitochondria Different-Phenotype (%): 93%
  Population Mitotic Cells (%): 6%
  Population Normal (%): 94%
  Population Pyknosed Nuclei (%): 61%
  Population Tubulin-Different-Phenotype (%): 91%
  Total Cell Count: 158
[9]
  Population Apoptotic (%): 43%
  Population Fragmented Nuclei (%): 14%
  Population Healthy Nuclei (%): 59%
  Population Hoechst High Intensity Objects (%): 12%
  Population Membrane Permeable-Phenotype (%): 0%
  Population Mitochondria Different-Phenotype (%): 57%
  Population Mitotic Cells (%): 56%
  Population Normal (%): 87%
  Population Pyknosed Nuclei (%): 26%
  Population Tubulin-Different-Phenotype (%): 46%
  Total Cell Count: 417
[10]
  Population Apoptotic (%): 27%
  Population Fragmented Nuclei (%): 7%
  Population Healthy Nuclei (%): 69%
  Population Hoechst High Intensity Objects (%): 3%
  Population Membrane Permeable-Phenotype (%): 2%
  Population Mitochondria Different-Phenotype (%): 32%
  Population Mitotic Cells (%): 72%
  Population Normal (%): 96%
  Population Pyknosed Nuclei (%): 23%
  Population Tubulin-Different-Phenotype (%): 43%
  Total Cell Count: 410
[11]
  Population Apoptotic (%): 84%
  Population Fragmented Nuclei (%): 14%
  Population Healthy Nuclei (%): 52%
  Population Membrane Permeable-Phenotype (%): 3%
  Population Mitochondria Different-Phenotype (%): 94%
  Population Mitotic Cells (%): 15%
  Population Pyknosed Nuclei (%): 32%
  Population Tubulin-Different-Phenotype (%): 88%
  Total Cell Count: 339
[12]
  Population Apoptotic (%): 91%
  Population Fragmented Nuclei (%): 8%
  Population Healthy Nuclei (%): 38%
  Population Hoechst High Intensity Objects (%): 13%
  Population Membrane Permeable-Phenotype (%): 6%
  Population Mitochondria Different-Phenotype (%): 93%
  Population Mitotic Cells (%): 8%
  Population Normal (%): 86%
  Population Pyknosed Nuclei (%): 52%
  Population Tubulin-Different-Phenotype (%): 86%
  Total Cell Count: 173

## CCc1cccc(CC)c1NC(=O)c1nn(C)c2c1CCc1cnc(Nc3ccc(N4CCN(C)CC4)cc3OC)nc1-2
[1]
  Population Apoptotic (%): 27%
  Population Fragmented Nuclei (%): 14%
  Population Healthy Nuclei (%): 18%
  Population Hoechst High Intensity Objects (%): 18%
  Population Membrane Permeable-Phenotype (%): 11%
  Population Mitochondria Different-Phenotype (%): 32%
  Population Mitotic Cells (%): 72%
  Population Normal (%): 81%
  Population Pyknosed Nuclei (%): 67%
  Population Tubulin-Different-Phenotype (%): 75%
  Total Cell Count: 690
[2]
  Population Apoptotic (%): 19%
  Population Fragmented Nuclei (%): 2%
  Population Healthy Nuclei (%): 54%
  Population Hoechst High Intensity Objects (%): 7%
  Population Membrane Permeable-Phenotype (%): 5%
  Population Mitochondria Different-Phenotype (%): 69%
  Population Mitotic Cells (%): 80%
  Population Normal (%): 92%
  Population Pyknosed Nuclei (%): 42%
  Population Tubulin-Different-Phenotype (%): 97%
  Total Cell Count: 922
[3]
  Population Apoptotic (%): 19%
  Population Fragmented Nuclei (%): 11%
  Population Healthy Nuclei (%): 64%
  Population Hoechst High Intensity Objects (%): 14%
  Population Membrane Permeable-Phenotype (%): 13%
  Population Mitochondria Different-Phenotype (%): 12%
  Population Mitotic Cells (%): 80%
  Population Normal (%): 85%
  Population Pyknosed Nuclei (%): 24%
  Population Tubulin-Different-Phenotype (%): 54%
  Total Cell Count: 730
[4]
  Population Apoptotic (%): 5%
  Population Fragmented Nuclei (%): 3%
  Population Healthy Nuclei (%): 89%
  Population Hoechst High Intensity Objects (%): 2%
  Population Membrane Permeable-Phenotype (%): 8%
  Population Mitochondria Different-Phenotype (%): 24%
  Population Mitotic Cells (%): 94%
  Population Normal (%): 97%
  Population Pyknosed Nuclei (%): 6%
  Population Tubulin-Different-Phenotype (%): 57%
  Total Cell Count: 1395
[5]
  Population Apoptotic (%): 39%
  Population Fragmented Nuclei (%): 18%
  Population Healthy Nuclei (%): 17%
  Population Hoechst High Intensity Objects (%): 13%
  Population Membrane Permeable-Phenotype (%): 11%
  Population Mitochondria Different-Phenotype (%): 41%
  Population Mitotic Cells (%): 60%
  Population Normal (%): 86%
  Population Pyknosed Nuclei (%): 63%
  Population Tubulin-Different-Phenotype (%): 68%
  Total Cell Count: 683
[6]
  Population Fragmented Nuclei (%): 3%
  Population Healthy Nuclei (%): 27%
  Population Hoechst High Intensity Objects (%): 12%
  Population Membrane Permeable-Phenotype (%): 3%
  Population Mitochondria Different-Phenotype (%): 92%
  Population Normal (%): 87%
  Population Pyknosed Nuclei (%): 68%
  Population Tubulin-Different-Phenotype (%): 89%
  Total Cell Count: 901
[7]
  Population Apoptotic (%): 27%
  Population Fragmented Nuclei (%): 11%
  Population Healthy Nuclei (%): 77%
  Population Hoechst High Intensity Objects (%): 8%
  Population Membrane Permeable-Phenotype (%): 20%
  Population Mitochondria Different-Phenotype (%): 9%
  Population Mitotic Cells (%): 72%
  Population Normal (%): 91%
  Population Pyknosed Nuclei (%): 10%
  Population Tubulin-Different-Phenotype (%): 65%
  Total Cell Count: 803
[8]
  Population Apoptotic (%): 11%
  Population Fragmented Nuclei (%): 8%
  Population Healthy Nuclei (%): 88%
  Population Hoechst High Intensity Objects (%): 3%
  Population Membrane Permeable-Phenotype (%): 13%
  Population Mitotic Cells (%): 88%
  Population Normal (%): 96%
  Population Pyknosed Nuclei (%): 3%
  Population Tubulin-Different-Phenotype (%): 62%
  Total Cell Count: 1777
